Test [1] deals with Enterobacter. The test is described as follows: Antimicrobial activity against Enterobacter isolates producing extended-spectrum beta-lactamase assessed as percent resistant isolates by disk diffusion method.
Test [2] deals with Enterobacter. The test is described as follows: Antimicrobial activity against Enterobacter isolates producing extended-spectrum beta-lactamase CTX-M-2 by agar dilution method. The test is classed as functional. The procedure, abridged: (§1)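 Enterobacterial clinical isolates on Mueller-Hinton agar. Agar dilution with an inoculum of 10⁴ CFU per spot gave MICs of selected β-lactams. β-lactams were tested alone or with a fixed level of clavulanic acid (4 μg/ml) or tazobactam (4 μg/ml).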

The subject of test [3] is Enterobacter. The test can be described thus: Antimicrobial activity against Enterobacter isolates producing extended-spectrum beta-lactamase TEM-ES by agar dilution method. It counts as functional. The procedure, abridged:
as §1

Test [4] has as its system Enterobacter. The test is described as follows: Antimicrobial activity against Enterobacter isolates producing extended-spectrum beta-lactamase SHV-ES by agar dilution method. It counts as functional. In outline: as §1
Test [5] relates to Enterobacter. The test is described as follows: Antimicrobial activity against Enterobacter isolates producing extended-spectrum beta-lactamase CTX-M-9 by agar dilution method. It counts as functional. In outline: as §1
For test [6], the system named is Enterobacter. The test can be described thus: Antimicrobial activity against Enterobacter isolates producing extended-spectrum beta-lactamase CTX-M-14 by agar dilution method. It counts as functional. The procedure, abridged:
as §1

Test [7] relates to Enterobacter. The test can be described thus: Antimicrobial activity against Enterobacter isolates producing extended-spectrum beta-lactamase CTX-M-1 by agar dilution method. The test is classed as functional. In outline:
as §1

The subject of test [8] is Enterobacter. The test can be described thus: Antimicrobial activity against Enterobacter isolates producing extended-spectrum beta-lactamase CTX-M-15 by agar dilution method. The test is classed as functional. In outline: as §1

≈ marks a conversion by molar mass, not a printed value.

On to `NCC[C@H](O)C(=O)N[C@@H]1C[C@H](N)[C@@H](O[C@H]2O[C@H](CN)[C@@H](O)[C@H](O)[C@H]2O)[C@H](O)[C@H]1O[C@H]1O[C@H](CO)[C@@H](O)[C@H](N)[C@H]1O` [AMIKACIN], for which the Activity in test [1] is recorded as 2%.
As for `CC1(C)S[C@@H]2[C@H](NC(=O)[C@H](N)c3ccc(O)cc3)C(=O)N2[C@H]1C(=O)O` [AMOXICILLIN], the MIC in test [2], in test [3], in test [4], in test [5], in test [6] and in test [7] was > 256 µg/mL in each case. The MIC in test [8] is > 256 µg/mL.
As to `C[C@H]1[C@H](NC(=O)/C(=N\OC(C)(C)C(=O)O)c2csc(N)n2)C(=O)N1S(=O)(=O)O` [AZTREONAM], the MIC is 16 µg/mL (≈ 36.7 µM) in test [2]; 2 µg/mL (≈ 4.59 µM) in test [3]; 2 µg/mL (≈ 4.59 µM) in test [4]; 2 µg/mL (≈ 4.59 µM) in test [5]; 2 µg/mL (≈ 4.59 µM) in test [6]; 64 µg/mL (≈ 147 µM) in test [7]. For the same compound, the MIC in test [8] came out at 2 µg/mL (≈ 4.59 µM).
As to `CO/N=C(\C(=O)N[C@@H]1C(=O)N2C(C(=O)[O-])=C(C[N+]3(C)CCCC3)CS[C@H]12)c1csc(N)n1` [CEFEPIME], the MIC came to 16 µg/mL (≈ 33.3 µM) in test [2]; 0.25 µg/mL (≈ 0.52 µM) in test [3]; 0.25 µg/mL (≈ 0.52 µM) in test [4]; 2 µg/mL (≈ 4.16 µM) in test [5]; 2 µg/mL (≈ 4.16 µM) in test [6]; 32 µg/mL (≈ 66.6 µM) in test [7]. For the same compound, the MIC in test [8] was 8 µg/mL (≈ 16.6 µM).
Regarding `CO/N=C(\C(=O)N[C@@H]1C(=O)N2C(C(=O)O)=C(COC(C)=O)CS[C@H]12)c1csc(N)n1` [CEFOTAXIME], the MIC was 128 µg/mL (≈ 281 µM) in test [2]; 0.12 µg/mL (≈ 0.263 µM) in test [3]; 2 µg/mL (≈ 4.39 µM) in test [4]; 32 µg/mL (≈ 70.3 µM) in test [5]; 32 µg/mL (≈ 70.3 µM) in test [6]; > 256 µg/mL in test [7]. The MIC in test [8] was 128 µg/mL (≈ 281 µM).
As for `CO[C@@]1(NC(=O)Cc2cccs2)C(=O)N2C(C(=O)O)=C(COC(N)=O)CS[C@@H]21` [CEFOXITIN], the MIC worked out at 4 µg/mL (≈ 9.36 µM) in test [2]; 4 µg/mL (≈ 9.36 µM) in test [3]; 4 µg/mL (≈ 9.36 µM) in test [4]; 8 µg/mL (≈ 18.7 µM) in test [5]; 4 µg/mL (≈ 9.36 µM) in test [6]; 8 µg/mL (≈ 18.7 µM) in test [7]. Further, in test [8], the MIC was found to be 4 µg/mL (≈ 9.36 µM).
In the case of `CC(C)(O/N=C(\C(=O)N[C@@H]1C(=O)N2C(C(=O)[O-])=C(C[n+]3ccccc3)CS[C@H]12)c1csc(N)n1)C(=O)O` [CEFTAZIDIME], the MIC in test [2] amounted to 1 µg/mL (≈ 1.83 µM); in test [3], 4 µg/mL (≈ 7.32 µM); in test [4] it was 0.25 µg/mL (≈ 0.457 µM); in test [5], 1 µg/mL (≈ 1.83 µM); in test [6] it was 0.5 µg/mL (≈ 0.915 µM); in test [7] it was 4 µg/mL (≈ 7.32 µM). In test [8], this compound yielded an MIC of 1 µg/mL (≈ 1.83 µM).
For `CC(=O)OCC1=C(C(=O)O)N2C(=O)[C@@H](NC(=O)Cc3cccs3)[C@H]2SC1` [CEPHALOTHIN], the MIC in test [2], in test [3], in test [4], in test [5], in test [6] and in test [7] was > 256 µg/mL each time. Also, the MIC in test [8] was > 256 µg/mL.
For `O=C(N[C@H](CO)[C@H](O)c1ccc([N+](=O)[O-])cc1)C(Cl)Cl` [CHLORAMPHENICOL], the Activity in test [1] turned out to be 30%.
For the compound `O=C(O)c1cn(C2CC2)c2cc(N3CCNCC3)c(F)cc2c1=O` [CIPROFLOXACIN], the Activity in test [1] worked out at 50%.
For `C[C@@H](O)[C@H]1C(=O)N2C(C(=O)O)=C(S[C@@H]3CN[C@H](C(=O)Nc4cccc(C(=O)O)c4)C3)[C@H](C)[C@H]12` [ERTAPENEM], the MIC in test [2] worked out at 0.06 µg/mL (≈ 0.126 µM); in test [3] it was 0.06 µg/mL (≈ 0.126 µM); in test [4], 0.06 µg/mL (≈ 0.126 µM); in test [5] it was 0.06 µg/mL (≈ 0.126 µM); in test [6] it was 0.003 µg/mL (≈ 0.00631 µM); in test [7], 0.12 µg/mL (≈ 0.252 µM). This compound registered an MIC in test [8] of 0.003 µg/mL (≈ 0.00631 µM).
For `C[C@@H](O)[C@H]1C(=O)N2C(C(=O)O)=C(SCCNC=N)C[C@H]12` [IMIPENEM ANHYDROUS], the MIC in test [2], in test [3], in test [4], in test [5], in test [6] and in test [7] was 0.25 µg/mL (≈ 0.835 µM) each time. For the same compound, in test [8], the MIC was determined as 0.25 µg/mL (≈ 0.835 µM).
`CCN1CCN(C(=O)N[C@@H](C(=O)N[C@@H]2C(=O)N3[C@@H]2SC(C)(C)[C@@H]3C(=O)O)c2ccccc2)C(=O)C1=O` [PIPERACILLIN]: the MIC in test [2] was 128 µg/mL (≈ 247 µM); in test [3], 32 µg/mL (≈ 61.8 µM); in test [4], 32 µg/mL (≈ 61.8 µM); in test [5] it was 64 µg/mL (≈ 124 µM); in test [6] it was 32 µg/mL (≈ 61.8 µM); in test [7] it was > 256 µg/mL. Further, in test [8], the MIC came to 128 µg/mL (≈ 247 µM).
As to `CC1(C)S[C@@H]2[C@H](NC(=O)[C@H](C(=O)O)c3ccsc3)C(=O)N2[C@H]1C(=O)O` [TICARCILLIN], the MIC in test [2], in test [3], in test [4], in test [5], in test [6] and in test [7] was > 256 µg/mL each time. In addition, the MIC in test [8] was > 256 µg/mL.
